Here are results for 26 compounds from ChEMBL document CHEMBL3734660, “Inhibitory effect of cytotoxic stilbenes related to resveratrol on the expression of the VEGF, hTERT and c-Myc genes” (Eur J Med Chem, 2015).

Each structure is given as a SMILES string. Values after ≈ are worked out from the molar mass of the structure shown.

Data set [1] has as its system HT-29. As to the kind of experiment: Cytotoxicity against human HT-29 cells assessed inhibition of cell proliferation after 3 days by MTT assay. Particulars: HT-29, 72 h. In general terms: Formazan colour is commonly taken as a measure of viable cells.
In another data set the test system is HEK293. As to the kind of experiment: Cytotoxicity against HEK293 cells assessed inhibition of cell proliferation after 3 days by MTT assay. To be noted: Homo sapiens, HEK293, 72 h.
For a further data set, the system named is MCF7. As to the kind of experiment: Cytotoxicity against human MCF7 cells assessed inhibition of cell proliferation after 3 days by MTT assay. To be noted: MCF7, 72 h.
In data set [2] the test system is HT-29. Briefly: Down regulation of VEGF gene expression in human HT-29 cells at 10 ug/mL after 48 hrs by RT-qPCR analysis relative to control. Type of data set: functional. An outline of the steps:
(§1)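 HT-29 or MCF-7 cells grown to 70–80% confluence, serum-starved 24 h, then exposed to compound in DMSO for 48 h; DMSO-only control. Total RNA extracted and transcript measured by RT-qPCR, normalized to β-actin and expressed as percentage of control. At least three measurements; mean ± SEM; one-sample t-test.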
Background: Quantitative PCR measures a nucleic acid by following its amplification.

Data set [3] can be described thus: Selectivity ratio of IC50 for HEK293 cells to IC50 for human MCF7 cells. Type of data set: ADME, cell-based. To be noted: HEK293 cells versus MCF7 cells, read-out: Ratio IC50.
Data set [4] concerns HT-29. As to the kind of experiment: Down regulation of c-Myc gene expression in human HT-29 cells at 10 ug/mL after 48 hrs by RT-qPCR analysis relative to control. Type of data set: functional. An outline of the steps: as §1
Data set [5] concerns HT-29. As to the kind of experiment: Down regulation of hTERT gene expression in human HT-29 cells at 10 ug/mL after 48 hrs by RT-qPCR analysis relative to control. In kind it is functional. In a few lines:
as §1

Data set [6] deals with HT-29. As to the kind of experiment: Inhibition of VEGF protein secretion in human HT-29 cells at 10 ug/mL after 72 hrs by ELISA relative to control. Type of data set: functional. More on the design: scale not given: the % may be the effect or the level left. (In general: An ELISA detects its analyte on a solid surface through an enzyme-linked reagent.)
A short description of data set [7]: Selectivity ratio of IC50 for HEK293 cells to IC50 for human HT-29 cells. In kind it is ADME, cell-based. Particulars: HEK293 cells versus HT-29 cells, read-out: Ratio IC50.

Broadly, the IC50 is the concentration needed to halve the response being measured. With `Nc1cccc(/C=C/c2cccc(O)c2)c1`, the IC50 in the data set on HT-29 [1] is 43 µg/mL (≈ 204 µM); in the data set with HEK293, above 100 µg/mL; in the data set with MCF7 it was 54 µg/mL (≈ 256 µM). Further, the Activity in the data set with HT-29 [2] is 52%; with HT-29 [4], 54%; with HT-29 [5] it was 58%; in the data set on HT-29 [6], 92%. Also, the selectivity ratio in data set [3] is above 1.8; in [7] it was above 2.3.
For the compound `CCCCCCCCCCCC(=O)Nc1cccc(/C=C/c2ccccc2)c1`, the 50% inhibitory concentration (IC50) in the data set with HT-29 [1] was above 100 µg/mL; in the data set with HEK293 it was 11.6 µg/mL (≈ 30.7 µM); in the data set on MCF7 it was 3.5 µg/mL (≈ 9.27 µM). For the same compound, the results for the selectivity ratio in [3] and in [7] were 3.3 and below 0.1, respectively.
For the compound `Oc1ccc(/C=C/c2ccccc2O)cc1`, the IC50 is 22 µg/mL (≈ 104 µM) in the data set on HT-29 [1], 17.5 µg/mL (≈ 82.5 µM) with HEK293 and 21 µg/mL (≈ 98.9 µM) in the data set with MCF7. Also, the selectivity ratio in [3] and in [7] was 0.8 throughout.
Consider `COc1ccccc1/C=C/c1ccccc1O`, for which the IC50 in the data set with HT-29 [1] stood at 23 µg/mL (≈ 102 µM); in the data set with HEK293 it was 15 µg/mL (≈ 66.3 µM); in the data set on MCF7 it was 17.9 µg/mL (≈ 79.1 µM). Besides, the selectivity ratio in [3] turned out to be 0.8; in data set [7] it was 0.7.
With `Nc1cccc(/C=C/c2ccccc2O)c1`, the IC50 turned out to be 30.4 µg/mL (≈ 144 µM) with HT-29 [1], 96 µg/mL (≈ 454 µM) with HEK293 and 24.7 µg/mL (≈ 117 µM) with MCF7. Besides, the Activity in the data set on HT-29 [2] turned out to be 38%; with HT-29 [4] it was 37%; in the data set with HT-29 [5] it was 52%; in the data set with HT-29 [6], 76%. For the same compound, the selectivity ratio in data set [3] came to 3.9; in [7], 3.2.
For the compound `COc1ccccc1/C=C/c1ccc(N)cc1`, the values for the IC50 with HT-29 [1], with HEK293 and with MCF7 were 22 µg/mL (≈ 97.7 µM), 1 µg/mL (≈ 4.44 µM) and 3.2 µg/mL (≈ 14.2 µM), respectively. The selectivity ratio is 0.3 in data set [3] and below 0.1 in data set [7].
For `COc1ccc(/C=C/c2cccc(O)c2)cc1`, the figures for the IC50 in the data set with HT-29 [1], in the data set with HEK293 and with MCF7 were 22 µg/mL (≈ 97.2 µM), 24 µg/mL (≈ 106 µM) and 21 µg/mL (≈ 92.8 µM), respectively. The Activity in the data set on HT-29 [2] is listed as 38%; in the data set with HT-29 [4] it was 46%; with HT-29 [5] it was 48%; in the data set with HT-29 [6] it was 73%. Moreover, the selectivity ratio in [3] and in data set [7] was 1.1 in each case.
Take `COc1cccc(/C=C/c2ccccc2O)c1`: the figures for the IC50 in the data set on HT-29 [1], in the data set on HEK293 and in the data set on MCF7 were 26 µg/mL (≈ 115 µM), 20 µg/mL (≈ 88.4 µM) and 18 µg/mL (≈ 79.5 µM), respectively. For the same compound, the selectivity ratio in data set [3] came out at 1.1; in [7], 0.8.
In the same order, the values of `Oc1cccc(/C=C/c2ccccc2O)c1` are 27 µg/mL (≈ 127 µM), 18 µg/mL (≈ 84.8 µM), 20.1 µg/mL (≈ 94.7 µM), 0.9 and 0.7.
In the case of `COc1ccccc1/C=C/c1cccc(O)c1`, the IC50 with HT-29 [1] turned out to be 17 µg/mL (≈ 75.1 µM); in the data set on HEK293, 24 µg/mL (≈ 106 µM); in the data set on MCF7, 24.3 µg/mL (≈ 107 µM). Also, the Activity in the data set with HT-29 [2] came to 77%; in the data set on HT-29 [4] it was 100%; in the data set on HT-29 [5] it was 52%; in the data set with HT-29 [6], 69%. In addition, the values for the selectivity ratio in data set [3] and in data set [7] were 1 and 1.4, respectively.
Consider `Nc1ccccc1/C=C/c1ccccc1O`, for which the concentration for half-maximal inhibition (IC50) was 36 µg/mL (≈ 170 µM) in the data set with HT-29 [1], 27 µg/mL (≈ 128 µM) in the data set on HEK293 and 39 µg/mL (≈ 185 µM) in the data set with MCF7. Moreover, the selectivity ratio in [3] and in data set [7] was 0.7 in each case.
For the compound `Nc1ccccc1/C=C/c1cccc(O)c1`, the IC50 came to 30 µg/mL (≈ 142 µM) in the data set on HT-29 [1], 20 µg/mL (≈ 94.7 µM) in the data set with HEK293 and 17 µg/mL (≈ 80.5 µM) in the data set with MCF7. For the same compound, the selectivity ratio in data set [3] came to 1.2; in data set [7] it was 0.7.
In the same order, the values of `Nc1ccc(/C=C/c2cccc(O)c2)cc1` are 42 µg/mL (≈ 199 µM), 25 µg/mL (≈ 118 µM), 24.8 µg/mL (≈ 117 µM), 1 and 0.6.
In the case of `COc1cccc(/C=C/c2ccc(O)cc2)c1` [(E)-5-METHOXY-4'-STILBENOL], the IC50 with HT-29 [1] is 26 µg/mL (≈ 115 µM); in the data set with HEK293 it was 24 µg/mL (≈ 106 µM); in the data set with MCF7, 21 µg/mL (≈ 92.8 µM). For the same compound, the selectivity ratio was determined as 1.1 in data set [3] and 0.9 in [7].
The corresponding values for `Oc1cccc(/C=C/c2cccc(O)c2)c1` are 25.9 µg/mL (≈ 122 µM), 21 µg/mL (≈ 98.9 µM), 21 µg/mL (≈ 98.9 µM), 1 and 0.8.
Take `Nc1cccc(/C=C/c2ccc(O)cc2)c1`: the results for the IC50 in the data set with HT-29 [1], with HEK293 and with MCF7 were 51 µg/mL (≈ 241 µM), 7 µg/mL (≈ 33.1 µM) and 6 µg/mL (≈ 28.4 µM), respectively. The selectivity ratio in [3] worked out at 1.2; in data set [7], 0.1.
The corresponding values for `COc1ccc(/C=C/c2ccccc2N)cc1` are 73 µg/mL (≈ 324 µM), 0.6 µg/mL (≈ 2.66 µM), 0.4 µg/mL (≈ 1.78 µM), 1.4 and below 0.1.
In the same order, the values of `COc1ccccc1/C=C/c1ccccc1N` are above 100 µg/mL, 2.1 µg/mL (≈ 9.32 µM), above 100 µg/mL, below 0.1 and below 0.1.
The corresponding values for `COc1ccc(/C=C/c2ccc(O)cc2)cc1` are 17.4 µg/mL (≈ 76.9 µM), 3.9 µg/mL (≈ 17.2 µM), 11.3 µg/mL (≈ 49.9 µM), 0.3 and 0.2.
With `Nc1ccc(/C=C/c2ccccc2O)cc1`, the IC50 in the data set with HT-29 [1] came to 37 µg/mL (≈ 175 µM); in the data set on HEK293 it was 21.4 µg/mL (≈ 101 µM); in the data set with MCF7, 23 µg/mL (≈ 109 µM). The selectivity ratio in data set [3] stood at 1; in [7], 0.6.
Consider `CCCCCCCCCCCC(=O)Nc1ccc(/C=C/c2ccccc2)cc1`, for which the IC50 is above 100 µg/mL in the data set on HT-29 [1], 10 µg/mL (≈ 26.5 µM) in the data set on HEK293 and 5.8 µg/mL (≈ 15.4 µM) with MCF7. In addition, the selectivity ratio was 1.7 in data set [3] and below 0.1 in data set [7].
In the same order, the values of `Nc1ccc(/C=C/c2ccc(O)cc2)cc1` are 30.6 µg/mL (≈ 145 µM), 0.8 µg/mL (≈ 3.79 µM), 2.2 µg/mL (≈ 10.4 µM), 0.4 and 0.03.
The corresponding values for `Oc1ccccc1/C=C/c1ccccc1O` are 25 µg/mL (≈ 118 µM), 24.3 µg/mL (≈ 114 µM), 23 µg/mL (≈ 108 µM), 1.1 and 0.9.
As for `Oc1ccc(/C=C/c2cccc(O)c2)cc1` [(E)-3,4'-STILBENDIOL], the figures for the IC50 in the data set with HT-29 [1], in the data set on HEK293 and with MCF7 were 6.9 µg/mL (≈ 32.5 µM), 1.1 µg/mL (≈ 5.18 µM) and 23 µg/mL (≈ 108 µM), respectively. The selectivity ratio in data set [3] was below 0.1; in data set [7], 0.2.
On to `Oc1ccc(/C=C/c2ccc(O)cc2)cc1` [TRANS-4,4'-DIHYDROXYSTILBENE], for which the IC50 is above 100 µg/mL with HT-29 [1], 1.2 µg/mL (≈ 5.65 µM) in the data set on HEK293 and 6.8 µg/mL (≈ 32 µM) with MCF7. In addition, the selectivity ratio was 0.2 in data set [3] and below 0.1 in data set [7].
In the same order, the values of `Nc1ccccc1/C=C/c1ccc(O)cc1` are above 100 µg/mL, 7 µg/mL (≈ 33.1 µM), 79 µg/mL (≈ 374 µM), below 0.1 and below 0.1.
